In brackets after ≈: the same amount, converted by molar mass. Activity calls are given as the source filed them. No cut-off for these calls is given here.
Assays:
[1] = molecular target: T1, Stromal cell-derived factor 1 (Homo sapiens, UniProt P48061); experiment: Binding affinity to Texas Red-labelled CXCL12 (unknown origin) assessed as inhibition of CXCL12-Texas Red binding to EGFP-labeled human CXCR4 expressed in HEK293 cell membranes pre-incubated for 1 hr by FRET-based binding assay
Outline: (§1)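 HEK-293 cells stably expressing human EGFP-CXCR4, 10⁶ cells/ml in HEPES buffer pH 7.4 with 0.1% BSA, 21 °C. CXCL12-Texas Red (100 nM) was preincubated 1 h at room temperature with compound or DMSO, then added at t=150 s. FRET read as loss of EGFP emission at 510 nm (excitation 470 nm) up to equilibrium. Ki from dose-response curves.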

[2] = Kinetic solubility in pH 7.4 HEPES-BSA buffer at 5 uM incubated for 24 hrs at 20 degC by HPLC method; assay type: physicochemical; conditions: read-out: Kinetic_solubility
Outline: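 Compound added from 10 mM DMSO stock to 5 μM in pH 7.4 HEPES-BSA buffer (1 g/L BSA), shaken 24 h at 20 °C. After centrifugation, supernatant concentration measured by HPLC against 5 and 10 μM standards.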

[3] = molecular target: T1, Stromal cell-derived factor 1; experiment: Binding affinity to Texas Red-labelled CXCL12 (unknown origin) assessed as inhibition of CXCL12-Texas Red binding to EGFP-labeled human CXCR4 expressed in HEK293 cell membranes at 30 uM pre-incubated for 1 hr by FRET-based binding assay; outline: as §1
[4] = tested on: Mus musculus; experiment: Inhibition of lymphocytes infiltration in Balb/c mouse model of 8 day model of allergic eosinophilic airway inflammation at 300 nmol/kg dosed intranasally 2 hrs before ovalbumin challenge by hemocytometry; assay type: functional, organism-based
Outline: (§2)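 OVA/alum-sensitized Balb/c mice challenged intranasally with OVA on days 5–7. Compounds at 300 nmol/kg in 10% PBS/Cdx given intranasally 2 h before each challenge. BAL 24 h after the last challenge; eosinophils, neutrophils and lymphocytes counted by hemocytometer and differential cytospin; n=6/group.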

[5] = Chemical stability in pH 7.4 PBS buffer assessed as parent compound remaining at 10 uM incubated for 24 hrs by RP-HPLC method; assay type: physicochemical; conditions: read-out: Stability
Outline: (§3)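 Compound diluted from DMSO stock to 10 μM final (1% DMSO) in PBS pH 7.4, or in PBS with 10% w/w (2-hydroxypropyl)-β-cyclodextrin. Sampled at t0, 2, 4, 6 and 24 h and injected directly onto RP-HPLC. Percent remaining relative to t0 from peak area.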

[6] = tested on: Mus musculus; experiment: Inhibition of eosinophil infiltration in Balb/c mouse model of 8 day model of allergic eosinophilic airway inflammation at 300 nmol/kg dosed intranasally 2 hrs before ovalbumin challenge by hemocytometry; assay type: functional; conditions: for inhibition in vivo at 0.3 µmol/kg: inhaled or nasal; outline: as §2
[7] = tested on: Mus musculus; experiment: Inhibition of macrophages infiltration in Balb/c mouse model of 8 day model of allergic eosinophilic airway inflammation at 300 nmol/kg dosed intranasally 2 hrs before ovalbumin challenge by hemocytometry; assay type: functional, organism-based
[8] = Chemical stability in pH 7.4 PBS/Cdx buffer assessed as parent compound remaining at 10 uM incubated for 24 hrs by RP-HPLC method; assay type: physicochemical; conditions: read-out: Stability; outline: as §3
[9] = Thermodynamic solubility in pH 7.4 PBS/Cdx buffer incubated for 24 hrs at 22 degC by HPLC method; assay type: physicochemical; conditions: read-out: Therm_solubility
Outline: (§4)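 Powder dissolved to saturation in pH 7.4 PBS (100 mM sodium phosphate, 150 mM NaCl), or in PBS with 10% Cdx, and shaken 24 h. After centrifugation, supernatant quantified by HPLC against a per-compound calibration line prepared from the DMSO stock.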

[10] = Thermodynamic solubility in pH 7.4 PBS buffer incubated for 24 hrs at 22 degC by HPLC method; assay type: physicochemical; conditions: read-out: Therm_solubility; outline: as §4
[11] = molecular target: T1, Stromal cell-derived factor 1; experiment: Binding affinity to Texas Red-labelled CXCL12 (unknown origin) assessed as inhibition of CXCL12-Texas Red binding to EGFP-labeled human CXCR4 expressed in HEK293 cell membranes at 10 uM pre-incubated for 1 hr by FRET-based binding assay
Outline: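 FRET binding assay in EGFP-CXCR4 HEK-293 cells. Compound at 10 μM preincubated with CXCL12 before addition to the cells; binding read as EGFP emission at 510 nm after CXCL12-Texas Red addition. T134 (20 μM) used as control.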

[12] = molecular target: T1, Stromal cell-derived factor 1; experiment: Binding affinity to Texas Red-labelled CXCL12 (unknown origin) assessed as inhibition of CXCL12-Texas Red binding to EGFP-labeled human CXCR4 expressed in HEK293 cell membranes at 5 uM pre-incubated for 1 hr by FRET-based binding assay; outline: as §1

T1 sequence (P48061 whole entry): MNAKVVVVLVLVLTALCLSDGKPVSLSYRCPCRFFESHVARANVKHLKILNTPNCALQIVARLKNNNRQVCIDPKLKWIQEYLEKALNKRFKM

Row | Compound | Ki [1] [nM] | solubility kinetic at 24 h, 5 µM [2] [µM] | other results
1 | COc1cc(/C=C2\Cc3cc(Cl)ccc3C2=O)ccc1O | 107 | 0.88 (≈ 0.265 µg/mL) | 
2 | COc1ccc(/C=C/C(=O)c2ccc(Cl)cc2)cc1O | > 10000 | > 5 | 
3 | COc1cc(-c2cc(-c3ccc(Cl)cc3)n[nH]2)ccc1O | > 10000 |  | 
4 | COc1cc(C2CC(c3ccc(Cl)cc3)=NN2)ccc1O (stereo not drawn) | 107 | > 5 | inhibition [4]: inactive; remaining at 24 h, 10 µM [5]: 78%; inhibition in vivo at 0.3 µmol/kg [6]: 39%; inhibition [7]: inactive; remaining at 24 h, 10 µM [8]: 98%; solubility thermodynamic at 24 h [9]: > 3000 µM; solubility thermodynamic at 24 h [10]: 34.6 µM (≈ 10.5 µg/mL)
5 | COc1cc(/C=C2\CCc3cc(Cl)ccc3C2=O)ccc1O |  | > 5 | inhibition [11]: 70%
6 | O=C(/C=C/c1ccc(O)c(C(=O)O)c1)c1ccc(Cl)cc1 | > 10000 | > 5 | 
7 | COc1cc(/C=C/C(=O)c2ccc([N+](=O)[O-])cc2)ccc1O |  | > 5 | inhibition [3]: 30%
8 | COc1cc(/C=C/C(=O)c2ccc(C)cc2)ccc1O | 285 | > 5 | 
9 | Cl.NCCOCCOc1cc(/C=C2\Cc3cc(Cl)ccc3C2=O)ccc1O | 496 | > 5 | inhibition [4]: inactive; inhibition [7]: inactive
10 | O=C(/C=C/c1ccc(O)cc1)c1ccc(Cl)cc1 | 625 | > 5 | 
11 | COc1cc(/C=C/C(=O)c2ccc(S(=O)(=O)O)cc2)ccc1O |  | > 5 | inhibition [3]: 6%
12 | COc1cc(/C=C/C(=O)c2cccnc2)ccc1O | > 10000 | > 5 | 
13 | COc1cc(/C=C/C(=O)c2cc(Cl)ccc2Cl)ccc1O | 53 | > 5 | 
14 | COc1cc(CCC(=O)c2ccc(Cl)cc2)ccc1O | > 10000 |  | 
15 | CNc1nc(-c2ccc(Cl)cc2)cc(-c2ccc(O)c(OC)c2)n1 | > 10000 | > 5 | 
16 | COc1cc(/C=C/C(=O)c2ccc(Cl)cc2Cl)ccc1O | 48 | > 5 | 
17 | COc1cc(/C=C/C(=O)c2ccc3ccccc3c2)ccc1O |  | 0.95 (≈ 0.289 µg/mL) | inhibition [3]: 5%

Row | Compound | Ki [1] [nM] | solubility kinetic at 24 h, 5 µM [2] [µM] | other results
18 | COc1cc(C2CC(c3ccc(Cl)cc3)=NN2C(C)=O)ccc1O (stereo not drawn) | > 10000 | > 5 | 
19 | COc1cc(/C=C/C(=O)c2ccc(F)cc2)ccc1O | 430 | > 5 | 
20 | COc1cc(-c2cc(-c3ccc(Cl)cc3)nc(C)n2)ccc1O | 1680 | > 5 | 
21 | COc1cc(/C=C(\C)C(=O)c2ccc(Cl)cc2)ccc1O | > 5000 | > 5 | 
22 | COc1cc(/C=C/C(=O)c2ccc(C(C)C)cc2)ccc1O | 25 | 1.92 (≈ 0.569 µg/mL) | 
23 | Cl.NCCOc1cc(/C=C/C(=O)c2ccc(Cl)cc2)ccc1O | 357 | > 5 | inhibition [4]: inactive; remaining at 24 h, 10 µM [5]: 100%; inhibition [6]: inactive; inhibition [7]: inactive; remaining at 24 h, 10 µM [8]: 100%; solubility thermodynamic at 24 h [9]: > 5000 µM; solubility thermodynamic at 24 h [10]: 4.2 µM
24 | COc1cc(/C=C/C(=O)c2ccc(C(=O)O)cc2)ccc1O | 5350 | > 5 | 
25 | COc1ccc(/C=C/C(=O)c2ccc(Cl)cc2)cc1OC | > 10000 | > 5 | 
26 | COc1cc(/C=C/C(=O)c2ccc(Cl)cc2F)ccc1O | 107 | > 5 | 
27 | COc1cc(/C=C/C(=O)c2ccc(Cl)c(Cl)c2)ccc1O | 714 | > 5 | 
28 | CCOc1cc(/C=C/C(=O)c2ccc(Cl)cc2)ccc1O |  | 4.72 (≈ 1.43 µg/mL) | inhibition [12]: 52%
29 | COc1cc(/C=C/C(=N/O)c2ccc(Cl)cc2)ccc1O | > 10000 | > 5 | 
30 | COc1cc(/C=C/C(=O)c2c(Cl)cccc2Cl)ccc1O | 71 | > 5 | 
31 | COCOc1ccc(/C=C/C(=O)c2ccc(Cl)cc2O)cc1OC |  |  | inhibition [4]: inactive; inhibition [7]: inactive
32 | COc1cc(/C=C/C(=O)c2ccc(Cl)cc2)ccc1[N+](=O)[O-] | > 10000 | > 5 | 
33 | O=C(/C=C/c1ccc(O)c(O)c1)c1ccc(Cl)cc1 | 350 | > 5 | 
34 | COc1cc(/C(C)=C/C(=O)c2ccc(Cl)cc2)ccc1O | > 10000 | 2.6 (≈ 0.787 µg/mL) | 

The next lines start with results.

Row | Ki [1] [nM] | solubility kinetic at 24 h, 5 µM [2] [µM] | Compound | other results
35 | > 10000 | > 5 | COc1cc(/C=C/C(=O)c2ccncc2)ccc1O | 
36 | 1780 | > 5 | COc1ccc(C(=O)/C=C/c2ccc(O)c(OC)c2)cc1 | 
37 |  | > 5 | COc1cc(/C=C/C(=O)c2cccc(Cl)c2)ccc1O | inhibition [3]: 25%
38 | 357 | > 5 | COc1cc(/C=C/C(=O)c2cccc(Cl)c2Cl)ccc1O | 
39 | 1070 | > 5 | COc1cc(/C=C/C(=O)c2ccc(C(F)(F)F)cc2)ccc1O | 
40 | > 10000 | > 5 | COc1cc(C(=O)/C=C/c2ccc(Cl)cc2)ccc1O | 
41 | 1070 | > 5 | Cl.NCCOCCOc1cc(/C=C/C(=O)c2ccc(Cl)cc2)ccc1O | 
42 | 203 | > 5 | COc1cc(/C=C2\Oc3cc(Cl)ccc3C2=O)ccc1O | remaining at 24 h, 10 µM [5]: 100%; inhibition [6]: inactive; remaining at 24 h, 10 µM [8]: 100%; solubility thermodynamic at 24 h [9]: 330 µM (≈ 99.9 µg/mL); solubility thermodynamic at 24 h [10]: 1.9 µM (≈ 0.575 µg/mL)
43 | 357 | > 5 | COc1cc(/C=C2\COc3cc(Cl)ccc3C2=O)ccc1O | remaining at 24 h, 10 µM [5]: 100%; inhibition [6]: inactive; remaining at 24 h, 10 µM [8]: 100%; solubility thermodynamic at 24 h [9]: 933 µM (≈ 296 µg/mL); solubility thermodynamic at 24 h [10]: 0.5 µM (≈ 0.158 µg/mL)
44 | > 10000 | > 5 | COc1cc(/C=C/C(=O)c2ccc(Cl)cc2)ccc1N | 
45 | 1380 | > 5 | O=C(/C=C/c1ccc2c(c1)OCCO2)c1ccc(Cl)cc1 | 
46 | 107 | > 5 | COc1cc(/C=C/C(=O)c2ccccc2Cl)ccc1O | 
47 | > 10000 | > 5 | COc1cc(/C=C/C(=O)c2ccccc2)ccc1O | inhibition [11]: inactive
48 | > 10000 | > 5 | COc1cc(-c2cc(-c3ccc(Cl)cc3)nc(N)n2)ccc1O | 
49 | 475 | > 5 | Cl.NCCOCCOCCOc1cc(/C=C/C(=O)c2ccc(Cl)cc2)ccc1O | 
50 | > 10000 | 0.36 (≈ 0.0982 µg/mL) | COc1cccc(/C=C/C(=O)c2ccc(Cl)cc2)c1 | 
51 |  | 4.29 (≈ 1.34 µg/mL) | COc1cc(-c2cc(-c3ccc(Cl)cc3)ncn2)ccc1O | inhibition [12]: 30%
52 | 44 | > 5 | COc1cc(/C=C/C(=O)c2ccc(Br)cc2)ccc1O | 
53 | 107 | > 5 | COc1cc(/C=C/C(=O)c2ccc(I)cc2)ccc1O | inhibition [4]: inactive; remaining at 24 h, 10 µM [5]: 100%; inhibition in vivo at 0.3 µmol/kg [6]: 36%; inhibition [7]: inactive; remaining at 24 h, 10 µM [8]: 100%; solubility thermodynamic at 24 h [9]: 319 µM (≈ 121 µg/mL); solubility thermodynamic at 24 h [10]: 1.2 µM (≈ 0.456 µg/mL)
